From ChEMBL document CHEMBL1157912, “Impact of nature and length of linker incorporated in agonists on toll-like receptor 9-mediated immune responses” (J Med Chem, 2010)
The source made the active and inactive calls. The rule behind the calls is not given here.

What was measured:
[1] = molecular target: T1, Toll-like receptor 9 (Homo sapiens) (UniProt Q9NR96); experiment: Induction of TLR9-mediated immune stimulation in human PBMC assessed as IL1Ralpha production at 2 ug/ml after 24 hrs by luminex multiplex assay (RVb = 0.12 +/- 0.03 ng/ml)
T1 sequence (whole entry): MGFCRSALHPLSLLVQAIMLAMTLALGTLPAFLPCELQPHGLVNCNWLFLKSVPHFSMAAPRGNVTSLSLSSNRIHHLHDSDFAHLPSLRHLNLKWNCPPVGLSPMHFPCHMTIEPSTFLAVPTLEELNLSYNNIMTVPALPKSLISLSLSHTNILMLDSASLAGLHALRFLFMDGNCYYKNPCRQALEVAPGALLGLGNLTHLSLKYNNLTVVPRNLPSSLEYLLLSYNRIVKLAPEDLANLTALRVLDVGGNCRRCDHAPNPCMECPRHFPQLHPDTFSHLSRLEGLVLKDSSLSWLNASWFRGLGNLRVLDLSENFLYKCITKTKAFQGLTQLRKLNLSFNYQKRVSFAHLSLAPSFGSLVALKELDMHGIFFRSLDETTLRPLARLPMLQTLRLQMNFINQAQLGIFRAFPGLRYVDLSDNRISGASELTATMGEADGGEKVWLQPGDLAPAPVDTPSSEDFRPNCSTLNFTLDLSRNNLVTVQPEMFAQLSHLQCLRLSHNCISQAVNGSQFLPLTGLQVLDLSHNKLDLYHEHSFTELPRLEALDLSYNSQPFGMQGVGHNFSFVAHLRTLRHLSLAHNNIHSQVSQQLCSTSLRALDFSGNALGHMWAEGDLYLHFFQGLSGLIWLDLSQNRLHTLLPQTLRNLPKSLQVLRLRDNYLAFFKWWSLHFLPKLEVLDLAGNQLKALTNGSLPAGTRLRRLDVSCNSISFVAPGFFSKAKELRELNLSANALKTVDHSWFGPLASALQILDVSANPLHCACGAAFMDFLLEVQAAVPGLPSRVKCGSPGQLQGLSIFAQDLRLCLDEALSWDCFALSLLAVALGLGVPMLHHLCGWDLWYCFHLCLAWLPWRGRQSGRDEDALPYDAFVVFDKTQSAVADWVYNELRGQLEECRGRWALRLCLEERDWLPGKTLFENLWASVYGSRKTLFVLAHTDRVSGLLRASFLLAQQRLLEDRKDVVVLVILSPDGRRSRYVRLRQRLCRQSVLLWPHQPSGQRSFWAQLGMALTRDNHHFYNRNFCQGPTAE

[2] = molecular target: T1, Toll-like receptor 9 (Homo sapiens); experiment: Induction of TLR9-mediated immune stimulation in human PBMC assessed as IL2R production at 2 ug/ml after 24 hrs by luminex multiplex assay (RVb = 0.02 +/- 0.01 ng/ml)
[3] = molecular target: T1, Toll-like receptor 9 (Homo sapiens); experiment: Induction of TLR9-mediated immune stimulation in human PBMC assessed as MIP1beta production at 10 ug/ml after 24 hrs by luminex multiplex assay (RVb = 0.03 +/- 0.02 ng/ml)
[4] = molecular target: T1, Toll-like receptor 9 (Homo sapiens); experiment: Induction of TLR9-mediated immune stimulation in human PBMC assessed as RANTES production at 10 ug/ml after 24 hrs by luminex multiplex assay (RVb = 0.05 +/- 0.04 ng/ml)
[5] = molecular target: T2, Toll-like receptor 9 (Mus musculus) (UniProt Q9EQU3); experiment: Induction of TLR9-mediated IL6 production in C57BL/6 mouse spleen cells after 24 hrs by ELISA; format: cell-based
T2 sequence (whole entry): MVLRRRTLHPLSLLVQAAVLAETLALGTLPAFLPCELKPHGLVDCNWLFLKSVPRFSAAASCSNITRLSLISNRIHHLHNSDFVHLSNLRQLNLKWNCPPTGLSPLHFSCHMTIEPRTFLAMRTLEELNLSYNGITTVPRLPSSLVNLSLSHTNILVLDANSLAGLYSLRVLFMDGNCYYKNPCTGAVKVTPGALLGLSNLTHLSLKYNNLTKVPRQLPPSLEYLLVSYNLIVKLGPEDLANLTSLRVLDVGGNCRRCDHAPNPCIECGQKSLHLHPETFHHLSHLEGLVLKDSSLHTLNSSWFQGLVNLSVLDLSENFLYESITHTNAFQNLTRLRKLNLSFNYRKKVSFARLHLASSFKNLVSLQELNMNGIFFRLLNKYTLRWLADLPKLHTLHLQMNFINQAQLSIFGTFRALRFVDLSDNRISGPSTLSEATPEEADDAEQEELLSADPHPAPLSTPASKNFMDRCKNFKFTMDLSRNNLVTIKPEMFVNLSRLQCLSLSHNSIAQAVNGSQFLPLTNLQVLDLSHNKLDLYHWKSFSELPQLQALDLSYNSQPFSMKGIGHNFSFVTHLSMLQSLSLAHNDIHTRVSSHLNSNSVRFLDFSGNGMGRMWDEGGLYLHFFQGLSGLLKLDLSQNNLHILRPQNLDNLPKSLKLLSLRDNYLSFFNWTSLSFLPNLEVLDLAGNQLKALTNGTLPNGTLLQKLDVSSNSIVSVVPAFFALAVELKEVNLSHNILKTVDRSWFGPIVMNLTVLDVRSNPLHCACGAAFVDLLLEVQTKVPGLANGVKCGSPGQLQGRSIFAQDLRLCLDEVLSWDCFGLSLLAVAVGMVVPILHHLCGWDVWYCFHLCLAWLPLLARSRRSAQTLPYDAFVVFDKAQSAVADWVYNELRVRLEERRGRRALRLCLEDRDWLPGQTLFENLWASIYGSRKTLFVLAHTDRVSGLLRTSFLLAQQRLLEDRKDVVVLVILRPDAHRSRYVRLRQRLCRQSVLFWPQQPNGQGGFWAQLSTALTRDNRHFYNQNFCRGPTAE
Method in brief: (§1)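 C57BL/6 mouse spleen cells were cultured with agonists at 0.1, 0.3, 1, 3 and 10 μg/mL for 24 h. Secreted IL-12 and IL-6 in the supernatants were measured by ELISA. Values are averages of triplicate wells from one representative of at least two independent experiments.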

[6] = molecular target: T1, Toll-like receptor 9 (Homo sapiens); experiment: Induction of TLR9-mediated immune stimulation in human PBMC assessed as MIP1alpha production at 2 ug/ml after 24 hrs by luminex multiplex assay (RVb = 0.01 ng/ml)
[7] = molecular target: T2, Toll-like receptor 9 (Mus musculus); experiment: Induction of TLR9-mediated IL12 production in C57BL/6 mouse spleen cells after 24 hrs by ELISA; format: cell-based; method in brief: as §1
[8] = molecular target: T1, Toll-like receptor 9 (Homo sapiens); experiment: Induction of TLR9-mediated immune stimulation in human PBMC assessed as MIP1beta production at 2 ug/ml after 24 hrs by luminex multiplex assay (RVb = 0.03 +/- 0.02 ng/ml)
Mus musculus = experiment: Immunostimulatory activity in C57BL/6 mouse assessed as increase in serum IL12 level at 1 mg/kg, sc after 2 hrs by ELISA; format: functional, organism-based; parameters: dose 1 mg/kg
Method in brief: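 Female C57BL/6 mice (n=3) received a single subcutaneous agonist dose of 1 mg/kg. Blood was taken by retro-orbital bleeding 2 h later, and serum IL-12 was measured by sandwich ELISA. Values are the mean of three mice ± SD.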

[9] = molecular target: T1, Toll-like receptor 9 (Homo sapiens); experiment: Induction of TLR9-mediated immune stimulation in human PBMC assessed as IL12 production at 2 ug/ml after 24 hrs by luminex multiplex assay (RVb = 0.00 ng/ml)

Compound	Activity [1] [ng/mL]	Activity [2] [ng/mL]	Activity [3] [ng/mL]	Activity [4] [ng/mL]	Activity [5]	Activity [6] [ng/mL]	Activity [7]	Activity [8] [ng/mL]	Activity (Mus musculus)	Activity [9] [ng/mL]
Cc1cn([C@H]2C[C@H](OCCOCCOCCOCCOP(=O)(S)O[C@H]3C[C@H](n4cc(C)c(=O)[nH]c4=O)O[C@@H]3COP(=O)(S)O[C@H]3[C@@H](O)[C@H](n4ccc(N)nc4=O)O[C@@H]3COP(=O)(S)O[C@H]3C[C@H](n4cc(C)c(=O)[nH]c4=O)O[C@@H]3COP(=O)(S)O[C@H]3C[C@H](n4cc(C)c(=O)[nH]c4=O)O[C@@H]3COP(=O)(S)O[C@H]3C[C@H](n4ccc5c(=O)[nH]c(N)nc54)O[C@@H]3COP(=O)(S)O[C@H]3[C@@H](O)[C@H](n4ccc(N)nc4=O)O[C@@H]3COP(=O)(S)O[C@H]3C[C@H](n4cc(C)c(=O)[nH]c4=O)O[C@@H]3COP(=O)(S)O[C@H]3[C@@H](O)[C@H](n4cnc5c(=O)[nH]c(N)nc54)O[C@@H]3COP(=O)(S)O[C@H]3C[C@H](n4cc(C)c(=O)[nH]c4=O)O[C@@H]3COP(=O)(S)O[C@H]3[C@@H](O)[C@H](n4ccc(N)nc4=O)O[C@@H]3COP(=O)(S)O[C@H]3C[C@H](n4cc(C)c(=O)[nH]c4=O)O[C@@H]3CO)[C@@H](COP(=O)(S)O[C@H]3[C@@H](O)[C@H](n4ccc(N)nc4=O)O[C@@H]3COP(=O)(S)O[C@H]3C[C@H](n4cc(C)c(=O)[nH]c4=O)O[C@@H]3COP(=O)(S)O[C@H]3C[C@H](n4cc(C)c(=O)[nH]c4=O)O[C@@H]3COP(=O)(S)O[C@H]3C[C@H](n4ccc5c(=O)[nH]c(N)nc54)O[C@@H]3COP(=O)(S)O[C@H]3[C@@H](O)[C@H](n4ccc(N)nc4=O)O[C@@H]3COP(=O)(S)O[C@H]3C[C@H](n4cc(C)c(=O)[nH]c4=O)O[C@@H]3COP(=O)(S)O[C@H]3[C@@H](O)[C@H](n4cnc5c(=O)[nH]c(N)nc54)O[C@@H]3COP(=O)(S)O[C@H]3C[C@H](n4cc(C)c(=O)[nH]c4=O)O[C@@H]3COP(=O)(S)O[C@H]3[C@@H](O)[C@H](n4ccc(N)nc4=O)O[C@@H]3COP(=O)(S)O[C@H]3C[C@H](n4cc(C)c(=O)[nH]c4=O)O[C@@H]3CO)O2)c(=O)[nH]c1=O (stereo not given in full)	9.05	0.04	0.96	1.09	Dose-dependent effect	0.04	Dose-dependent effect	0.08	Active	0.11
Cc1cn([C@H]2C[C@H](O[C@H]3C[C@@H](O)C[C@@H](OP(=O)(S)O[C@H]4C[C@H](n5cc(C)c(=O)[nH]c5=O)O[C@@H]4COP(=O)(S)O[C@H]4[C@@H](O)[C@H](n5ccc(N)nc5=O)O[C@@H]4COP(=O)(S)O[C@H]4C[C@H](n5cc(C)c(=O)[nH]c5=O)O[C@@H]4COP(=O)(S)O[C@H]4C[C@H](n5cc(C)c(=O)[nH]c5=O)O[C@@H]4COP(=O)(S)O[C@H]4C[C@H](n5ccc6c(=O)[nH]c(N)nc65)O[C@@H]4COP(=O)(S)O[C@H]4[C@@H](O)[C@H](n5ccc(N)nc5=O)O[C@@H]4COP(=O)(S)O[C@H]4C[C@H](n5cc(C)c(=O)[nH]c5=O)O[C@@H]4COP(=O)(S)O[C@H]4[C@@H](O)[C@H](n5cnc6c(=O)[nH]c(N)nc65)O[C@@H]4COP(=O)(S)O[C@H]4C[C@H](n5cc(C)c(=O)[nH]c5=O)O[C@@H]4COP(=O)(S)O[C@H]4[C@@H](O)[C@H](n5ccc(N)nc5=O)O[C@@H]4COP(=O)(S)O[C@H]4C[C@H](n5cc(C)c(=O)[nH]c5=O)O[C@@H]4CO)C3)[C@@H](COP(=O)(S)O[C@H]3[C@@H](O)[C@H](n4ccc(N)nc4=O)O[C@@H]3COP(=O)(S)O[C@H]3C[C@H](n4cc(C)c(=O)[nH]c4=O)O[C@@H]3COP(=O)(S)O[C@H]3C[C@H](n4cc(C)c(=O)[nH]c4=O)O[C@@H]3COP(=O)(S)O[C@H]3C[C@H](n4ccc5c(=O)[nH]c(N)nc54)O[C@@H]3COP(=O)(S)O[C@H]3[C@@H](O)[C@H](n4ccc(N)nc4=O)O[C@@H]3COP(=O)(S)O[C@H]3C[C@H](n4cc(C)c(=O)[nH]c4=O)O[C@@H]3COP(=O)(S)O[C@H]3[C@@H](O)[C@H](n4cnc5c(=O)[nH]c(N)nc54)O[C@@H]3COP(=O)(S)O[C@H]3C[C@H](n4cc(C)c(=O)[nH]c4=O)O[C@@H]3COP(=O)(S)O[C@H]3[C@@H](O)[C@H](n4ccc(N)nc4=O)O[C@@H]3COP(=O)(S)O[C@H]3C[C@H](n4cc(C)c(=O)[nH]c4=O)O[C@@H]3CO)O2)c(=O)[nH]c1=O (stereo not given in full)	13.6	0.07	2.15	2.13	Dose-dependent effect	0.05	Dose-dependent effect	0.13	Active	0.13
